The nature of data set [1]: folding enthalpy; higher = less favourable; fluorescence melt of hairpins on a sequencing array, two-state fit. To be noted: sodium 0.088 M. The method, boiled down: (§1)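 Two-state fits, bootstrapped, provided melting temperature and folding enthalpy from Cy3 fluorescence normalised to pre-quench Cy3 and to control constructs. Library hairpins with annealed Cy3 and quencher oligos were imaged on a sequenced MiSeq flow cell in 50 mM Na-HEPES pH 8.0, 25 mM NaCl, at 2.5 °C intervals up to 60 °C. Four replicates were combined with inverse-variance weighting. A 9.35 °C upward shift was applied to fitted temperatures to match UV melts.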

Data set [2] is described as follows: melting temperature; fluorescence melt of hairpins on a sequencing array, two-state fit, raised by 9.35 °C to match UV melts. Particulars: sodium 0.088 M. The method, boiled down:
as §1

On to GAATCCCCGAAAGGGTTC (((..(((....)))))), for which, in data set [1], the folding enthalpy is -14.4 kcal/mol. Besides, the Tm in data set [2] is 31 °C.
The like results for GAATCCGAAAGGAGATTC ((((((....)))..))) were, in that order, -18.7 kcal/mol and 36.4 °C.
As to GAATCCGAAAGGAGGTTC ((((((....)))..))), the folding enthalpy in data set [1] was -10.9 kcal/mol. In addition, the Tm in data set [2] came to 26.2 °C.
With GAATCCGAAAGGATCTTC ((((((....)))..))), the folding enthalpy in data set [1] is -24.5 kcal/mol. Besides, the Tm in data set [2] stood at 51.3 °C.
The like results for GAATCGCGAAAGCGTTTC (((.(((....))).))) were, in that order, -21.9 kcal/mol and 46.2 °C.
GAATCGGAAACGATTC ((((((....)))))): the folding enthalpy in data set [1] is -36.1 kcal/mol. In addition, in data set [2], the Tm was found to be 55.7 °C.
As for GAATCGGGAAACCGATTC (((((((....))))))), the folding enthalpy in data set [1] was -40.8 kcal/mol. Also, the Tm in data set [2] amounted to 63.6 °C.
For GAATGACGAAAGTCCTTC (((.(((....))).))), in that order: -26.7 kcal/mol and 38.5 °C.
GAATGACGAAAGTCTTC (((.(((....)))))): the folding enthalpy in data set [1] was -16.6 kcal/mol. Moreover, the Tm in data set [2] was determined as 34.6 °C.
GAATGACGAAAGTCTTTC (((.(((....))).))): the folding enthalpy in data set [1] is -25.6 kcal/mol. For the same sequence, in data set [2], the Tm was 44.6 °C.
As for GAATGAGGAAACTCACTC ((.((((....)))).)), the folding enthalpy in data set [1] is -11.2 kcal/mol. Further, the Tm in data set [2] is 26 °C.
GAATGCGAAAGCAATTC ((((((....))).))): in data set [1], the folding enthalpy is -18.7 kcal/mol. In addition, the Tm in data set [2] came to 48.4 °C.
As for GAATGCGAAAGCATTTTC ((((((....)))..))), the folding enthalpy in data set [1] was -14.6 kcal/mol. In addition, the Tm in data set [2] amounted to 49 °C.
For the sequence GAATGCGGAAACACATTC (((((.(....).))))), the folding enthalpy in data set [1] was -32.6 kcal/mol. Moreover, the Tm in data set [2] amounted to 39.8 °C.
Take GAATGCGGAAACGTATTC ((((.((....)).)))): the folding enthalpy in data set [1] was -35.2 kcal/mol. The Tm in data set [2] amounted to 47.6 °C.
Take GAATGGCGAAAGCCTTC (((.(((....)))))): in data set [1], the folding enthalpy is -11.9 kcal/mol. For the same sequence, the Tm in data set [2] turned out to be 41.1 °C.
On to GAATGGGGAAACCCATCC (.(((((....))))).), for which the folding enthalpy in data set [1] was -12.7 kcal/mol. Besides, the Tm in data set [2] stood at 36.5 °C.
With GAATGTGGAAACACACTC ((.((((....)))).)), the folding enthalpy in data set [1] is -11.6 kcal/mol. Moreover, in data set [2], the Tm is 29.8 °C.
In the case of GAATGTGGAAACACATTC (((((((....))))))), the folding enthalpy in data set [1] was -38.6 kcal/mol. Besides, the Tm in data set [2] worked out at 59.4 °C.
Take GAATTAGGAAACCAATTC (((((.(....).))))): in data set [1], the folding enthalpy was -10.8 kcal/mol. Further, the Tm in data set [2] was found to be 27.7 °C.
With GAATTAGGAAACTGATTC ((((.((....)).)))), the folding enthalpy in data set [1] is -19.8 kcal/mol. Also, the Tm in data set [2] is 33.7 °C.
As to GAATTTGGAAACAGATTC ((((.((....)).)))), the folding enthalpy in data set [1] was -25.2 kcal/mol. The Tm in data set [2] amounted to 33.3 °C.
For GACAAACGAAAGTTGGTC (((.(((....))).))), in that order: -29.9 kcal/mol and 49.6 °C.
Consider GACAAAGGAAACCTTGTC (((((.(....).))))), for which the folding enthalpy in data set [1] is -29.5 kcal/mol. The Tm in data set [2] is 36.4 °C.
For GACAACCGAAAGGTAGTC (((.(((....))).))), in data set [1], the folding enthalpy is -33 kcal/mol. Moreover, the Tm in data set [2] was found to be 51.3 °C.
Take GACAACGAAAGTTGCGTC ((((((....)))..))): the folding enthalpy in data set [1] was -12.1 kcal/mol. In addition, the Tm in data set [2] came to 40.6 °C.
On to GACAACGCGAAAGCGGTC (((..(((....)))))), for which the folding enthalpy in data set [1] is -13.7 kcal/mol. The Tm in data set [2] came out at 44.9 °C.
On to GACAACGGAAACATTGTC (((((.(....).))))), for which the folding enthalpy in data set [1] is -26.3 kcal/mol. Further, the Tm in data set [2] worked out at 34.6 °C.
GACAAGCGAAAGCTGGTC (((.(((....))).))): the folding enthalpy in data set [1] is -32.4 kcal/mol. Moreover, the Tm in data set [2] was determined as 56.4 °C.
As to GACAAGCGAAAGCTGTC (((.(((....)))))), the folding enthalpy in data set [1] is -23.1 kcal/mol. In addition, in data set [2], the Tm amounted to 56 °C.
The like results for GACAAGGGAAACCTTGTC (((((((....))))))) were, in that order, -40.4 kcal/mol and 59.4 °C.
As to GACACAGAAATGTGTC ((((((....)))))), the folding enthalpy in data set [1] was -28.5 kcal/mol. Moreover, in data set [2], the Tm came out at 56.5 °C.
The like results for GACACAGGAAACCGTGTC (((((.(....).))))) were, in that order, -41.1 kcal/mol and 48.4 °C.
GACACCACGAAAGTGGTC (((..(((....)))))): the folding enthalpy in data set [1] was -6.51 kcal/mol. Also, in data set [2], the Tm came to 39 °C.
As to GACACCCGAAAGGGCGTC (((.(((....))).))), in data set [1], the folding enthalpy was -36.7 kcal/mol. Moreover, in data set [2], the Tm was determined as 58.9 °C.
The like results for GACACCGAAAGGTACGTC ((((((....)))..))) were, in that order, -14.1 kcal/mol and 35.8 °C.

The values are drawn from the array DNA melting data of Ke et al. (doi:10.1101/2024.01.08.574731).
